Data taken from ChEMBL document CHEMBL1140861, “Short antisense oligonucleotides with novel 2'-4' conformationaly restricted nucleoside analogues show improved potency without increased toxicity in animals” (J Med Chem, 2009).
Calls of active or inactive are those of the source. The calls are words filed in the database; no cut-off is given here.

What was measured:
Mus musculus [1] = experiment: Reduction of PTEN mRNA level in ip dosed BALB/c mouse liver administered twice a week for 3 weeks measured after 72 hrs of last dose; assay type: functional
Method in brief: (§1)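 Male Balb/c mice, 6 weeks old, dosed ip twice weekly for 3 weeks at 0.5, 1.5, 4.7 and 15 mg/kg (two ASOs) or 0.7, 2.3, 7.2 and 23 mg/kg (MOE control); sacrificed 72 h after last dose; ALT, liver PTEN mRNA, liver and spleen weights and body weight gain assessed; ED50 derived; errors as sd.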

Mus musculus [2] = experiment: Hepatotoxicity in BALB/c mouse assessed as increase in liver ALT level at 0.5 mg/kg, ip administered twice a week for 3 weeks measured after 72 hrs of last dose; assay type: toxicity, organism-based; design: dose 0.5 mg/kg, route intraperitoneal; conditions: in vivo; method in brief: as §1
Mus musculus [3] = experiment: Toxicity in BALB/c mouse assessed as increase in liver weight at 0.5 mg/kg, ip administered twice a week for 3 weeks measured after 72 hrs of last dose; assay type: organism-based; design: dose 0.5 mg/kg, route intraperitoneal; conditions: in vivo; method in brief: as §1
Mus musculus [4] = experiment: Toxicity in BALB/c mouse assessed as increase in liver weight at 1.5 mg/kg, ip administered twice a week for 3 weeks measured after 72 hrs of last dose; assay type: organism-based; design: dose 1.5 mg/kg, route intraperitoneal; conditions: in vivo; method in brief: as §1
Mus musculus [5] = experiment: Hepatotoxicity in BALB/c mouse assessed as increase in liver ALT level at 1.5 mg/kg, ip administered twice a week for 3 weeks measured after 72 hrs of last dose; assay type: toxicity, organism-based; design: dose 1.5 mg/kg, route intraperitoneal; conditions: in vivo; method in brief: as §1
Mus musculus [6] = experiment: Hepatotoxicity in BALB/c mouse assessed as increase in liver ALT level at 4.7 mg/kg, ip administered twice a week for 3 weeks measured after 72 hrs of last dose; assay type: toxicity, organism-based; design: dose 4.7 mg/kg, route intraperitoneal; conditions: in vivo; method in brief: as §1
Mus musculus [7] = experiment: Hepatotoxicity in BALB/c mouse assessed as increase in liver ALT level at 15 mg/kg, ip administered twice a week for 3 weeks measured after 72 hrs of last dose; assay type: toxicity, organism-based; design: dose 15 mg/kg, route intraperitoneal; conditions: in vivo; method in brief: as §1
Mus musculus [8] = experiment: Toxicity in BALB/c mouse assessed as increase in liver weight at 4.7 mg/kg, ip administered twice a week for 3 weeks measured after 72 hrs of last dose; assay type: organism-based; design: dose 4.7 mg/kg, route intraperitoneal; conditions: in vivo; method in brief: as §1
Mus musculus [9] = experiment: Toxicity in BALB/c mouse assessed as increase in liver weight at 15 mg/kg, ip administered twice a week for 3 weeks measured after 72 hrs of last dose; assay type: organism-based; design: dose 15 mg/kg, route intraperitoneal; conditions: in vivo; method in brief: as §1
Mus musculus [10] = experiment: Toxicity in BALB/c mouse assessed as increase in spleen weight at 0.5 mg/kg, ip administered twice a week for 3 weeks measured after 72 hrs of last dose; assay type: organism-based; design: dose 0.5 mg/kg, route intraperitoneal; conditions: in vivo; method in brief: as §1
Mus musculus [11] = experiment: Toxicity in BALB/c mouse assessed as increase in spleen weight at 1.5 mg/kg, ip administered twice a week for 3 weeks measured after 72 hrs of last dose; assay type: organism-based; design: dose 1.5 mg/kg, route intraperitoneal; conditions: in vivo; method in brief: as §1
Mus musculus [12] = experiment: Toxicity in BALB/c mouse assessed as increase in spleen weight at 4.7 mg/kg, ip administered twice a week for 3 weeks measured after 72 hrs of last dose; assay type: organism-based; design: dose 4.7 mg/kg, route intraperitoneal; conditions: in vivo; method in brief: as §1
Mus musculus [13] = experiment: Toxicity in BALB/c mouse assessed as increase in spleen weight at 15 mg/kg, ip administered twice a week for 3 weeks measured after 72 hrs of last dose; assay type: organism-based; design: dose 15 mg/kg, route intraperitoneal; conditions: in vivo; method in brief: as §1
Mus musculus [14] = experiment: Toxicity in BALB/c mouse assessed as reduction in body weight at 0.5 mg/kg, ip administered twice a week for 3 weeks measured after 72 hrs of last dose; assay type: organism-based; design: dose 0.5 mg/kg, route intraperitoneal; conditions: in vivo; method in brief: as §1
Mus musculus [15] = experiment: Toxicity in BALB/c mouse assessed as reduction in body weight at 1.5 mg/kg, ip administered twice a week for 3 weeks measured after 72 hrs of last dose; assay type: organism-based; design: dose 1.5 mg/kg, route intraperitoneal; conditions: in vivo; method in brief: as §1
Mus musculus [16] = experiment: Toxicity in BALB/c mouse assessed as reduction in body weight at 4.7 mg/kg, ip administered twice a week for 3 weeks measured after 72 hrs of last dose; assay type: organism-based; design: dose 4.7 mg/kg, route intraperitoneal; conditions: in vivo; method in brief: as §1
Mus musculus [17] = experiment: Toxicity in BALB/c mouse assessed as reduction in body weight at 15 mg/kg, ip administered twice a week for 3 weeks measured after 72 hrs of last dose; assay type: organism-based; design: dose 15 mg/kg, route intraperitoneal; conditions: in vivo; method in brief: as §1
Mus musculus [18] = experiment: Reduction of PTEN mRNA expression in ip dosed BALB/c mouse administered twice a week for 3 weeks assessed as antisense oligonucleotide level in liver measured after 72 hrs of last dose; assay type: functional, organism-based
Mus musculus [19] = organism: Mus musculus; experiment: Binding affinity to mouse PTEN mRNA assessed as melting temperature
Method in brief: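 Tm of ASO–RNA duplex, i.e. melting temperature of the ASO hybridised to its complementary RNA.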

bEND = experiment: Reduction in mouse PTEN mRNA level expressed in mouse bEND cells; assay type: functional, cell-based
Method in brief: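 bEND mouse brain endothelial cells transfected with ASO using lipofectin; PTEN mRNA reduction measured over a dose range; IC50 taken from dose-response curves.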

Mus musculus [20] = experiment: Reduction of PTEN mRNA level in ip dosed BALB/c mouse liver after 72 hrs; assay type: functional
Mus musculus [21] = experiment: Reduction of PTEN level in ip dosed BALB/c mouse liver at 37 mg/kg by Western blot analysis; assay type: functional, organism-based; design: dose 37 mg/kg
Mus musculus [22] = experiment: Metabolic stability in BALB/c mouse liver assessed as antisense oligonucleotide level at 18 mg/kg; assay type: ADME, organism-based; design: dose 18 mg/kg; conditions: in vivo
Mus musculus [23] = experiment: Reduction of PTEN mRNA level in BALB/c mouse liver at 32 mg/kg, ip after 72 hrs; assay type: functional, organism-based; design: dose 32 mg/kg
Method in brief: (§2)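 Balb/c mice, 6 weeks old, n = 4 per dose group, single ip doses of 32, 66 or 100 mg/kg; killed 72 h after administration; serum ALT and liver PTEN mRNA quantified after sacrifice; errors as sd.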

Mus musculus [24] = experiment: Reduction of PTEN mRNA level in BALB/c mouse liver at 66 mg/kg, ip after 72 hrs; assay type: functional, organism-based; design: dose 66 mg/kg; method in brief: as §2
Mus musculus [25] = experiment: Reduction of PTEN mRNA level in BALB/c mouse liver at 100 mg/kg, ip after 72 hrs; assay type: functional; method in brief: as §2
Mus musculus [26] = experiment: Hepatotoxicity in BALB/c mouse assessed as increase in liver ALT level at 100 mg/kg, ip after 72 hrs; assay type: toxicity, organism-based; design: dose 100 mg/kg, route intraperitoneal; conditions: in vivo; method in brief: as §2

In the case of `Cc1cn([C@@H]2O[C@@]3(COP(O)(=S)O[C@H]4[C@H]5O[C@@H](C)[C@]4(COP(O)(=S)O[C@H]4C[C@H](n6cc(C)c(=O)[nH]c6=O)O[C@@H]4COP(O)(=S)O[C@H]4[C@@H](O)[C@H](n6cnc7c6N=CNC7N)O[C@@H]4COP(O)(=S)O[C@H]4[C@@H](O)[C@H](n6cnc7c(=O)[nH]c(N)nc76)O[C@@H]4COP(O)(=S)O[C@H]4[C@@H](O)[C@H](n6ccc(N)nc6=O)O[C@@H]4COP(O)(=S)O[C@H]4[C@@H](O)[C@H](n6cnc7c(N)ncnc76)O[C@@H]4COP(O)(=S)O[C@H]4[C@@H](O)[C@H](n6ccc(N)nc6=O)O[C@@H]4COP(O)(=S)O[C@H]4[C@@H](O)[C@H](n6cc(C)c(=O)[nH]c6=O)O[C@@H]4COP(O)(=S)O[C@H]4[C@@H](O)[C@H](n6cnc7c(=O)[nH]c(N)nc76)O[C@@H]4COP(O)(=S)O[C@H]4[C@@H](O)[C@H](n6cnc7c(=O)[nH]c(N)nc76)O[C@@H]4COP(O)(=S)O[C@H]4[C@@H](O)[C@H](n6ccc(N)nc6=O)O[C@@H]4COP(O)(=S)O[C@H]4[C@H]6O[C@@H](C)[C@]4(COP(O)(=S)O[C@H]4[C@H]7O[C@@H](C)[C@]4(COP(=O)(O)O)O[C@H]7n4ccc(=O)[nH]c4=O)O[C@H]6n4cc(C)c(N)nc4=O)O[C@H]5n4ccc(=O)[nH]c4=O)[C@H](C)O[C@@H]2[C@@H]3O)c(=O)nc1N` (stereo partly drawn), the ED50 (Mus musculus [1]) is reported as 2.4 mg/kg, the Activity (Mus musculus [2]) is reported as “Toxic” and the Activity (Mus musculus [3]) is reported as “Non-toxic”. For the same compound, the Activity (Mus musculus [4]) was “Non-toxic”, the Activity (Mus musculus [5]) was “Toxic” and the Activity (Mus musculus [6]) was “Toxic”. The Activity (Mus musculus [7]) was “Toxic”, the Activity (Mus musculus [8]) was “Non-toxic” and the Activity (Mus musculus [9]) was “Non-toxic”. The Activity (Mus musculus [10]) was “Non-toxic”, the Activity (Mus musculus [11]) was “Non-toxic” and the Activity (Mus musculus [12]) was “Non-toxic”. For the same compound, the Activity (Mus musculus [13]) was “Non-toxic”, the Activity (Mus musculus [14]) was “Toxic” and the Activity (Mus musculus [15]) was “Toxic”. For the same compound, the Activity (Mus musculus [16]) was “Toxic”, the Activity (Mus musculus [17]) was “Toxic” and the EC50 (Mus musculus [18]) was 6.3 µg/g. The Tm (Mus musculus [19]) was 59.1 °C, the IC50 (bEND) was 5.8 nM and the ED50 (Mus musculus [20]) was 9 mg/kg. For the same compound, the Activity (Mus musculus [21]) was “Active”, the Stability (Mus musculus [22]) was 25 µg/g and the Activity (Mus musculus [23]) was “Active”. For the same compound, the Activity (Mus musculus [24]) was “Active”, the Activity (Mus musculus [25]) was “Active” and the Activity (Mus musculus [25]; route intraperitoneal) was greater than 90%. The Activity (Mus musculus [26]) was “Non-toxic”.
